# Source: PubChem BioAssay (The Scripps Research Institute Molecular Screening Center)
# NPY2 pot ag = NPY-Y2 potentiators or agonists, primary screen, cell-based. Neuropeptide Y receptor type 2 (Homo sapiens), P49146. cells expressing NPY-Y2, potentiator/agonist read-out. activation, % at 3.6 µM. 0.45% of 220,000 active. AID 1359, 2008; in the data active means activation above about 27%;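 further: cells stimulated with NPY near EC25 plus isoproterenol at EC100; 0% = vehicle plus submaximal agonist and 100% = vehicle plus saturating agonist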
# Target sequence (P49146 whole entry, looked up): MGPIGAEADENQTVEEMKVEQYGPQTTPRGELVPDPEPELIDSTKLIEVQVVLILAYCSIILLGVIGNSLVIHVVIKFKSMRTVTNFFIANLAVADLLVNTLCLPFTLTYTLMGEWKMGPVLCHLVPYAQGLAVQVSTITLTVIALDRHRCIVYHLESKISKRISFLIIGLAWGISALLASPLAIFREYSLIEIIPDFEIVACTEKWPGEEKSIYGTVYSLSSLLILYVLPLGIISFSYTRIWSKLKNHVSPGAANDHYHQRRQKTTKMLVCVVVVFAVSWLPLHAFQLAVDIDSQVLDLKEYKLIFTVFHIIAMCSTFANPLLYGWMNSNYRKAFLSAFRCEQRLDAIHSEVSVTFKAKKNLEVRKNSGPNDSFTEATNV
# NPY-Y1 PAM-ag = NPY-Y1 receptor potentiators or agonists, primary screen, cell-based; Neuropeptide Y receptor type 1 (Homo sapiens), P25929; NPY-Y1 expressing cells, potentiator/agonist activation; 0.37% of 220,000 active; activation, % at 3.6 µM; AID 1304, 2008; in the data active means activation above about 33%, passing the limit was not always enough;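 further: cells stimulated with NPY at EC10 then isoproterenol at EC100; 0% = low agonist plus stimulus and 100% = saturating agonist plus stimulus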
# NPY-Y2 antag = NPY-Y2 receptor antagonists, primary screen, cell-based. NPY-Y2 expressing cells, antagonist mode. 0.99% of 140,000 active. inhibition, % at 2.7 µM. Neuropeptide Y receptor type 2 (Homo sapiens), P49146; in the data active means inhibition above about 17%;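 further: 0% = vehicle with agonist challenge and 100% = reference antagonist with challenge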
# NPY-Y1 antag = NPY-Y1 receptor antagonists, primary screen, cell-based; HEK293-CNG Y1 cells, membrane potential fluorescence; NPY at EC95, then isoproterenol; 1% of 200,000 active; inhibition, % at 3.6 µM; AID 1040, 2008;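 active means inhibition above the campaign mean inhibition of all tested compounds plus 3 SD, cut at about 20% in these data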;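 further: 0% = DMSO wells given NPY plus isoproterenol and 100% = isoproterenol alone without NPY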
#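 System: HEK293 cells with Y1 receptor plus CNG channel / Probe or stimulus: NPY 25 nM then isoproterenol 1 µM plus Ro 20-1724 25 µM / Compound: one concentration, 3.6 µM, in 0.4% DMSO / Schedule: compound incubation 1 h at room temperature, readout 45 min post-stimulation / Measured by: membrane potential fluorescence / Read-out: % inhibition of NPY effect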
# * = called active by the depositor; . = no result shown. Only some compounds are listed: those with a hit (about 1.9% of all), similar ones and a draw of the others.
SMILES,NPY2 pot ag,NPY-Y1 PAM-ag,NPY-Y2 antag,NPY-Y1 antag
Cc1ccc(/C=C(\CCC(=O)O)c2nc3ccccc3s2)cc1[N+](=O)[O-],-26,-22,15,18
CCOc1ccccc1N=c1oc2cc(O)ccc2cc1C(=O)NCC1CCCO1 (stereo not given),-12,-45,25*,36*
CC(=O)c1sc(NC(=O)c2ccc(Cn3cc(Br)cn3)o2)nc1C,48*,46*,-6,-13
COc1ccc(C(=O)C(CCCCC(CN(C)C)C(=O)c2ccc(OC)cc2)CN(C)C)cc1 (stereo not given),-23,-93,22*,21*
OC(CNCCc1ccc(C(F)(F)F)cc1)COc1cccc2ccccc12 (stereo not given),46*,60*,6,-8
Cn1c(C(=O)N(Cc2ccccc2)Cc2ccccn2)cc2sccc21,12,16,11,-1
CC[n+]1c(/C=C2\C=C(C)CC(C)(C)C2)sc2ccccc21,-9,-13,20*,22*
COCCNS(=O)(=O)c1ccc(OCC(=O)OC)c(Cl)c1,1,-6,2,2
FC(F)(F)c1ccc(-c2n[nH]c(=S)o2)nc1,-8,2,.,.
CC(C)c1ccc(NC(=O)c2csnn2)cc1,1,31,-3,4
CCC(C)(C)NC(=O)C(c1ccccc1)N(Cc1cccs1)C(=O)Cn1nnc2ccccc21 (stereo not given),-187,-328,133*,136*
C=CCSC(=C(C#N)C#N)c1cc2c([nH]1)CCCC2,43*,35*,-2,-10
CCCn1c(=O)c2ccccc2n2c(SCCOc3ccccc3F)nnc12,-15,-30,17*,26*
C=CCc1ccccc1OCC(O)CNC(=O)c1ccccc1C(=O)O (stereo not given),92*,87*,.,.
Cc1ccc(NC(=O)C2CCN(S(=O)(=O)c3ccc(F)cc3)CC2)cc1,105*,113*,2,-2
O=C(Cn1cc(C(=O)C(F)(F)F)c2ccccc21)N1CCOCC1,8,3,.,6
CCC(C)(C)NC(=O)c1cc([N+](=O)[O-])ccc1N1CCOCC1,3,-6,0,5
COc1ccc(NS(=O)(=O)c2ccc(NC(=S)NC(=O)/C=C/c3ccccc3)cc2)nn1,15,-11,-1,2
O=C(O)CCCNC1=NCCC1,4,16,4,42*
COc1ccc(C(C(=O)NC2CCCC2)N(Cc2ccccc2)C(=O)c2nsc(Cl)c2Cl)cc1 (stereo not given),-45,-46,28*,36*
N#CC1=C(N)Oc2cc(N)ccc2C1c1cccnc1 (stereo not given),5,13,0,-2
O=C(CCc1ccccc1)Nc1ccccc1F,5,-25,1,-4
COc1ccc(S(=O)(=O)Nc2ccc(Cl)cn2)c(C)c1C,37*,59*,-13,-9
Cc1cccc(Nc2c3c(nc4ccccc24)CCC3)c1,-28,-29,.,.
CCN(CC)CC#CCC(OC)(c1ccccc1)c1ccccc1,-22,-13,.,19
SMILES,NPY2 pot ag,NPY-Y1 PAM-ag,NPY-Y2 antag,NPY-Y1 antag
CCC1=C/C(=C/c2sc3ccccc3[n+]2CC)CC(C)(C)C1,18,-4,.,6
CC(C)CC(=O)N/C(N)=N/c1nc2ccccc2o1,-3,1,.,.
O=C(CN1C(=O)NC2NC(=O)NC21)N/N=C/c1ccccc1F (stereo not given),-7,13,.,7
CCOCCCNC(=O)C(c1ccc(Cl)cc1)N1CCC2(CC1)OCCO2 (stereo not given),36*,32*,7,4
N=c1c2c(-c3ccccc3)c(-c3ccccc3)n(Cc3ccco3)c2ncn1CCN1CCOCC1,16,-11,43*,42*
CCOC(=O)c1nnn2c1nc(Nc1cccc(C(F)(F)F)c1)c1ccccc12,0,-1,.,.
CN(C(=O)Cc1c(C(=O)O)n(C)c2ccccc12)c1ccc(F)cc1,3,-6,.,-4
CCOc1ccccc1CN1CCN(Cc2[nH]c3ccccc3c2C)CC1CCO (stereo not given),-13,-26,.,21*
Fc1ccccc1CSc1nnc(-c2cccnc2)o1,-3,-1,.,-1
CCn1c(Cn2nnc(-c3ccccc3)n2)nnc1SCC(=O)Nc1ccc(C(C)=O)cc1,47*,46*,-9,-20
Cc1cc(C)cc(NC(=O)Nc2ccc(-n3ccc(C(F)(F)F)n3)cc2)c1,13,40,.,.
COC(=O)Cc1c[nH]c2cccc(OCC(O)CN(Cc3ccc([N+](=O)[O-])cc3)C(C)(C)C)c12 (stereo not given),103*,107*,4,-15
COCCCN=C(c1ccco1)n1c(=S)nc(-c2ccco2)n(CCCOC)c1=S,12,2,-3,-3
COC(=O)c1ccc(Cn2cnc3c(cnn3-c3ccc(F)cc3)c2=O)o1,-31,-32,8,7
CC(CC(=O)Nc1ncc([N+](=O)[O-])s1)c1ccccc1 (stereo not given),13,17,.,-3
Cc1[nH]c2ccccc2c1/C=N/NC(N)=S,13,-6,.,.
CCOC(=O)C1CCCN(C(=O)c2cnn3c(C(F)(F)F)cc(-c4ccccc4)nc23)C1 (stereo not given),-24,-53,19*,22*
Cc1ccc(NC(=O)COC(=O)c2ccccc2-c2nc3ccccc3s2)c(C)c1,-8,5,6,4
Cc1ccc(NC(=O)c2cc(Cl)nc3ccccc23)cc1,-62,-66,21*,31*
C=CCOC(=O)c1cn(CC)c2nc(C)ccc2c1=O,6,-5,.,-1
O=C(CCC1CCCCC1)Nc1c2c(nn1-c1ccc(F)cc1)CS(=O)(=O)C2,-10,-42,30*,57*
C=CCOc1ccc2ccccc2c1CNCCCN1CCOCC1,-18,-19,20*,21*
CN(C)c1ccnc(NCc2ccccc2)c1C#N,5,-24,3,1
C#CCn1c(S(=O)(=O)Cc2ccc(F)cc2)nc(-c2ccccc2)c1-c1ccccc1,-14,0,4,21*
CC1CCCc2sc3nc(N4CCN(CCO)CC4)n4ncnc4c3c21 (stereo not given),-29,-51,25*,40*
SMILES,NPY2 pot ag,NPY-Y1 PAM-ag,NPY-Y2 antag,NPY-Y1 antag
CCCCCC1CCC(C(=O)O)CC1 (stereo not given),-13,-38,12,26*
CCOCCCNCC(O)c1ccccc1 (stereo not given),1,-43,0,9
Cn1c(-c2ccc3c(c2)OCO3)cnc1NCc1ccccc1,3,-15,10,12
O=C(/C=C/c1ccc(Cl)cc1)NC(=S)NN1CCCCC1c1cccnc1 (stereo not given),-6,-34,40*,2
CCOC(=O)c1sc(N(Cc2ccccc2)C(=O)COC(=O)c2ccc(O)cc2)nc1C,-35,-37,26*,42*
N#Cc1c(N)nc2c3c(sc(=N)c2c1N)NC(=O)CC3c1ccccc1 (stereo not given),-19,-30,19*,23*
